Experimental data gathered from unrelated publications.
Each line is one published result; the experiments were not run side by side.
Target: Serine/threonine-protein kinase/endoribonuclease IRE1 (ERN1, Homo sapiens, UniProt O75460)

SMILES | assay | setting | remaining binding
CCOCCn1cc(C(=O)Nc2ccc(-n3nc(-c4cccnc4)cc3C(F)(F)F)cn2)ccc1=O | cell-free assay, competition with immobilised ligand | 1 µM | 87%
c1cncc(-c2cccc(Nc3nccc(NC4CCCCC4)n3)c2)c1 | binding, competition with immobilised ligand | 10 µM | 44%
FC(F)(F)Oc1cccc(-c2cnc3ccc(-c4ccncc4)nn23)c1 | cell-free assay, competition with immobilised ligand | 5 µM | 79%
O=C(NCCCN1CCOCC1)c1ccc(Nc2ncc(Cl)c(-c3ccc(Cl)s3)n2)cc1 | binding, competition with immobilised ligand | 1 µM | 27%
CN(C)c1nccc(-c2cnn3ncccc23)n1 | binding | 1 µM | 100%
CNC(=O)[C@@H]1CC[C@@H](n2c(-c3ccc4cnccc4c3)nc3ccc(C(=O)NCc4cccc(C(N)=O)c4)cc32)C1 | binding, competition with immobilised ligand | 1 µM | 97%
CNC(=O)Nc1ccc2c(c1)CC[C@@]21OC(=O)N(CC(=O)N(Cc2ccc(F)cc2)[C@@H](C)C(F)(F)F)C1=O | cell-free assay, competition with immobilised ligand | 1 µM | 56%
Cc1cnc(Nc2ccc(C(=O)N3CCC(N4CCCC4)CC3)cc2)nc1-c1cc2ccccc2s1 | binding, competition with immobilised ligand | 1 µM | 24%
CCCOc1ccc([C@H]2[C@H](C(=O)O)[C@@H](c3ccc4c(c3)OCO4)CN2CC(=O)Nc2c(CC)cccc2CC)cc1 | cell-free assay, competition with immobilised ligand | 1 µM | 86%
Cc1cnn2ncc(-c3ccnc(N(C)C)n3)c2c1 | binding | 1 µM | 100%
Nc1ncc2c(n1)-c1c([nH]c3ccc(C#CC4CC4)cc13)CCCC2 | binding, competition with immobilised ligand | 1 µM | 100%
CN1CCN(c2cnc3c(C4CCN(C(=O)c5ccc(OC(F)(F)F)cc5N)CC4)ncnc3c2)CC1 | cell-free assay, competition with immobilised ligand | 1 µM | 99%
N[C@@H]1CCN(c2nccc(-c3cnn4ncccc34)n2)C1 | binding | 1 µM | 100%
COc1ncc2cc3ccccc3nc2c1C#N | cell-free assay, competition with immobilised ligand | 5 µM | 93%
O=C(c1ccc(Nc2ncc(Cl)c(-c3cc4ccccc4s3)n2)cc1)N1CCC(N2CCCC2)CC1 | binding, competition with immobilised ligand | 1 µM | 37%
CN(C)c1nccc(-c2cnc3ncccn23)n1 | binding | 1 µM | 60%
CCC(=O)N[C@H]1CC[C@@H](C(=O)N(C)c2ccc(-c3nc4ccccc4o3)cc2)C1 | cell-free assay, competition with immobilised ligand | 1 µM | 91%
F[C@@H]1CCN(c2nccc(-c3cnn4ncccc34)n2)C1 | binding | 1 µM | 83%
O=C(O)[C@@H]1[C@@H](Cn2nnc3ccccc3c2=O)CC[C@H]1C(=O)c1ccc(OCCC2CCOCC2)cc1 | cell-free assay, competition with immobilised ligand | 1 µM | 88%
CN(CCCC(F)(F)F)c1nccc(-c2cnn3ncccc23)n1 | binding | 1 µM | 97%
O=C(NCC1CCOCC1)c1n[nH]cc1NC(=O)c1c(F)cccc1F | binding, competition with immobilised ligand | 1 µM | 65%
